How the values were obtained:
SCG [1] = test: Cell activity of JNK inhibitors in neuronal apoptosis assay in SCG cells, percentage rescued neurons at 1uM compound concentration after 48 hours; assay type: functional, Rattus norvegicus
Procedure, shortened: (§1)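 They were cultured in Leibowitz medium with 5% rat serum, 0.75 µg/mL NGF 7S and arabinosine C 10^-5 M. On day 4, medium was switched to 10 µg/mL anti-NGF antibody without NGF or AraC, with inhibitor in 1% DMSO. After 24 h, cells were refed initial medium minus AraC. After another 24 h, viability was read by MTT (0.5 mg/mL, 30 min, 37 °C), OD 590 nm.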

SCG [2] = test: Cell activity of JNK inhibitors in neuronal apoptosis assay in SCG cells, percentage rescued neurons at 10 uM compound concentration after 24 hours; assay type: functional, Rattus norvegicus
[3] = biological target: Ribosomal protein S6 kinase alpha-5 (Homo sapiens) (UniProt O75582); test: Percentage activity of human MSK1 in the presence of 10 uM of compound and 10 uM of ATP in comparison with control
[4] = biological target: Dual specificity mitogen-activated protein kinase kinase 7 (Homo sapiens) (UniProt O14733); test: Percentage activity of human MKK7 beta in the presence of 10 uM of compound and 10 uM of ATP in comparison with control
[5] = biological target: Mitogen-activated protein kinase 1 (Homo sapiens) (UniProt P28482); test: Percentage activity of human MAPK2 in the presence of 10 uM of compound and 10 uM of ATP in comparison with control
[6] = biological target: Cytoplasmic tyrosine-protein kinase BMX (Homo sapiens) (UniProt P51813); test: Percentage activity of human Bmx in the presence of 10uM of compound and 10uM of ATP in comparison with control
[7] = biological target: Mitogen-activated protein kinase 12 (Homo sapiens) (UniProt P53778); test: Percentage activity of human SAPK3 in the presence of 10 uM of compound and 10 uM of ATP in comparison with control
[8] = biological target: Serine/threonine-protein kinase Chk2 (Homo sapiens) (UniProt O96017); test: Percentage activity of human CHK2 in the presence of 10 uM of compound and 10 uM of ATP in comparison with control
[9] = biological target: MAP kinase-activated protein kinase 2 (Homo sapiens) (UniProt P49137); test: Percentage activity of human MAPKAP-K2 in the presence of 10uM of compound and 10uM of ATP in comparison with control
[10] = biological target: Mitogen-activated protein kinase 9, JNK2 (Homo sapiens) (UniProt P45984); test: Percentage activity of human JNK2a2 in the presence of 10 uM of compound and 10 uM of ATP in comparison with control
[11] = biological target: Mitogen-activated protein kinase 13 (Homo sapiens) (UniProt O15264); test: Percentage activity of human SAPK4 in the presence of 10 uM of compound and 10 uM of ATP in comparison with control
[12] = biological target: Protein kinase C epsilon type (Homo sapiens) (UniProt Q02156); test: Percentage activity of human PKC epsilon in the presence of 10 uM of compound and 10 uM of ATP in comparison with control
[13] = biological target: Dual specificity mitogen-activated protein kinase kinase 6 (Homo sapiens) (UniProt P52564); test: Percentage activity of human MKK6 in the presence of 10 uM of compound and 10 uM of ATP in comparison with control
[14] = biological target: RAF proto-oncogene serine/threonine-protein kinase (Homo sapiens) (UniProt P04049); test: Percentage activity of human c-RAF in the presence of 10 uM of compound and 10 uM of ATP in comparison with control
[15] = biological target: Serine/threonine-protein kinase D2 (Homo sapiens) (UniProt Q9BZL6); test: Percentage activity of human PKD2 in the presence of 10 uM of compound and 10 uM of ATP in comparison with control
Rattus norvegicus = organism: Rattus norvegicus; test: Percentage activity of rat AMPK in the presence of 10 uM of compound and 10 uM of ATP in comparison with control
[16] = biological target: Mitogen-activated protein kinase 10 (Homo sapiens) (UniProt P53779); test: Percentage activity of human JNK3 in the presence of 10 uM of compound and 10 uM of ATP in comparison with control
[17] = biological target: Cyclin-dependent kinase 2/cyclin E (Homo sapiens) (UniProt P24864+P24941+O96020); test: Percentage activity of human CDK2 (with cyclin E) in the presence of 10 uM of compound and 10 uM of ATP in comparison with control; assay type: protein-complex assay
[18] = biological target: BDNF/NT-3 growth factors receptor TrkB (Homo sapiens) (UniProt Q16620); test: Percentage activity of human TrkB in the presence of 10 uM of compound and 10 uM of ATP in comparison with control
[19] = biological target: Mitogen-activated protein kinase 8 (Homo sapiens) (UniProt P45983); test: Percentage activity of human JNK1a1 in the presence of 10 uM of compound and 10 uM of ATP in comparison with control
[20] = biological target: Cyclin-dependent kinase 5/CDK5 activator 1 (Homo sapiens) (UniProt Q00535+Q15078); test: Percentage activity of human CDK5 (with […]) in the presence of 10 uM of compound and 10 uM of ATP in comparison with control; assay type: protein-complex assay
[21] = biological target: Serine/threonine-protein kinase D1 (Homo sapiens) (UniProt Q15139); test: Percentage activity of human PKC mu in the presence of 10 uM of compound and 10 uM of ATP in comparison with control
[22] = biological target: Tyrosine-protein kinase Lck (Homo sapiens) (UniProt P06239); test: Percentage activity of human Lck in the presence of 10 uM of compound and 10 uM of ATP in comparison with control
SCG [23] = test: Cell activity of JNK inhibitors in neuronal apoptosis assay in SCG cells, percentage rescued neurons at 10uM compound concentration after 48 hours; assay type: functional, Rattus norvegicus; procedure, shortened: as §1
[24] = biological target: Dual specificity mitogen-activated protein kinase kinase 4 (Mus musculus) (UniProt P47809); test: Percentage activity of mouse MKK4 in the presence of 10 uM of compound and 10 uM of ATP in comparison with control
[25] = biological target: Inhibitor of nuclear factor kappa-B kinase subunit alpha (Homo sapiens) (UniProt O15111); test: Percentage activity of human IKK alpha in the presence of 10 uM of compound and 10 uM of ATP in comparison with control
[26] = biological target: CDK3/cyclin E (Homo sapiens) (UniProt P24864+O96020+Q00526); test: Percentage activity of human CDK3 (with cyclin E) in the presence of 10 uM of compound and 10 uM of ATP in comparison with control; assay type: protein-complex assay
[27] = biological target: RAC-beta serine/threonine-protein kinase (Homo sapiens) (UniProt P31751); test: Percentage activity of human PKB beta in the presence of 10uM of compound and 10uM of ATP in comparison with control
[28] = biological target: Serine/threonine-protein kinase Sgk1 (Homo sapiens) (UniProt O00141); test: Percentage activity of human SGK in the presence of 10 uM of compound and 10 uM of ATP in comparison with control
Sequence of Serine/threonine-protein kinase Sgk1 (Homo sapiens) (O00141 whole entry): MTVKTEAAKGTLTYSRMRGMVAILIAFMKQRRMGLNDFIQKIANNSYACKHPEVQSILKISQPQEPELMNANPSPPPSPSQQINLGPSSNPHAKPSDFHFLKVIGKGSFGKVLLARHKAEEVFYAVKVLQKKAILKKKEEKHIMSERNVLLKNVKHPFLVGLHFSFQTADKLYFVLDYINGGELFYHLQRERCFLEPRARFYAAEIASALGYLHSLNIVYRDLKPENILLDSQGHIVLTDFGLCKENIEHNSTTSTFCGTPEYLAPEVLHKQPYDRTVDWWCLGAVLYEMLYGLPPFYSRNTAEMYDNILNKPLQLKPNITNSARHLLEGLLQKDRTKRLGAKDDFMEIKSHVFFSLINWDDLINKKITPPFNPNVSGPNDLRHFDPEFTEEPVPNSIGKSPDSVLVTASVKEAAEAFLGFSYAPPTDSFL

Sequence of Protein kinase C epsilon type (Homo sapiens) (Q02156 whole entry): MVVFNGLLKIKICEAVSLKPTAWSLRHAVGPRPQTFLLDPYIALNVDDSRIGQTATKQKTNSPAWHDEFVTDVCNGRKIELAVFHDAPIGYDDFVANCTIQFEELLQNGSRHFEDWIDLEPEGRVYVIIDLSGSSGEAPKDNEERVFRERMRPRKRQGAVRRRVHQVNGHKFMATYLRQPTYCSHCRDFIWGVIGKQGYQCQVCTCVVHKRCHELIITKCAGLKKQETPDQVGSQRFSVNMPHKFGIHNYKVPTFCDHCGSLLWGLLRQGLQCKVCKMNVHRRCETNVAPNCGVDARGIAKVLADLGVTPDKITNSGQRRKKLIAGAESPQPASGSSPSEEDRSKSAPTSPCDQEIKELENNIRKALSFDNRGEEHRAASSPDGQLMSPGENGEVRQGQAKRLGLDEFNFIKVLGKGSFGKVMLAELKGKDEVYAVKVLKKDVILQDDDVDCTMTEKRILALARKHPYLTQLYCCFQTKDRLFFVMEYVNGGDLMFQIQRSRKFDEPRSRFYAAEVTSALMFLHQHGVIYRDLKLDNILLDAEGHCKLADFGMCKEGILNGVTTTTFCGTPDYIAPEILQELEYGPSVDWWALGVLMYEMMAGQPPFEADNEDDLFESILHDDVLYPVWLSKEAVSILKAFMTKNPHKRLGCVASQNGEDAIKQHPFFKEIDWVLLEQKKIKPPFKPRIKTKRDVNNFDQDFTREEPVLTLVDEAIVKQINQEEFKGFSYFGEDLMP
Sequence of Tyrosine-protein kinase Lck (Homo sapiens) (P06239 2-509 limits assumed): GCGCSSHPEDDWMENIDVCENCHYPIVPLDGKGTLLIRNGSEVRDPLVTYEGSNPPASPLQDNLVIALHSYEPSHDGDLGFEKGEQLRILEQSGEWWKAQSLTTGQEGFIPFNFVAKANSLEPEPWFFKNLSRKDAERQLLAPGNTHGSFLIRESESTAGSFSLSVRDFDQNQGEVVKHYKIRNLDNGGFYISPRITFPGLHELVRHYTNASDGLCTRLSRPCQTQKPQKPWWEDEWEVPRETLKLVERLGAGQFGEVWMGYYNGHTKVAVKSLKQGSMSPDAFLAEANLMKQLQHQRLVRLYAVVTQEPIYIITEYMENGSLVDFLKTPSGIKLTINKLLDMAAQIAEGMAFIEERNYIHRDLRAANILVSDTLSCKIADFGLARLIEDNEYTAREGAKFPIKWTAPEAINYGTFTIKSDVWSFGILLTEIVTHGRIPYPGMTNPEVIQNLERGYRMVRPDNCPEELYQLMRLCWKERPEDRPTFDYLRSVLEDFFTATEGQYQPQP
Sequence of Serine/threonine-protein kinase D1 (Homo sapiens) (Q15139 whole entry): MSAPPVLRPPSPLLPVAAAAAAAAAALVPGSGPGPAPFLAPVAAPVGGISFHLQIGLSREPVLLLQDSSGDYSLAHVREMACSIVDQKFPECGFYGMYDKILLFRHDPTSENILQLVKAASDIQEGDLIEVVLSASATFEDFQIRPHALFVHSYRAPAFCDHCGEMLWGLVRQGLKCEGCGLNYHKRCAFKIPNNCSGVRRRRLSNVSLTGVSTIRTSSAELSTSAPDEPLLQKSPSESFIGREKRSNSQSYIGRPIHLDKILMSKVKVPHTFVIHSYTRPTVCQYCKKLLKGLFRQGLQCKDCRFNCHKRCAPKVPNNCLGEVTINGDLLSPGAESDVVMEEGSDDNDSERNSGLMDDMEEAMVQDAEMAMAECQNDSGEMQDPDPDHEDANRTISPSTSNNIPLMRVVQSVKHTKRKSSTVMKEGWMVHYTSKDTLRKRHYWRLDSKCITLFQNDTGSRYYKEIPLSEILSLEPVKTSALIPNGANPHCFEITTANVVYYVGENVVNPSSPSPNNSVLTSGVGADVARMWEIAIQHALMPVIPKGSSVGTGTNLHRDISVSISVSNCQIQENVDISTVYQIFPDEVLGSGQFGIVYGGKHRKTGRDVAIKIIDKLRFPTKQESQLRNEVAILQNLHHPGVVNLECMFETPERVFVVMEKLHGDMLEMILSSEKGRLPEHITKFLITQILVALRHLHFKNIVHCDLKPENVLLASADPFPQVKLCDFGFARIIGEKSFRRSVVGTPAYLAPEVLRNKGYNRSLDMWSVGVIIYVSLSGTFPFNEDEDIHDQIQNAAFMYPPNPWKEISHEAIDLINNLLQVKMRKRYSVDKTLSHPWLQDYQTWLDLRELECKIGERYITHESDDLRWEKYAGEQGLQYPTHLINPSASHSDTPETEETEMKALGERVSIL
Sequence of CDK3/cyclin E (Homo sapiens) (O96020 whole entry, looked up): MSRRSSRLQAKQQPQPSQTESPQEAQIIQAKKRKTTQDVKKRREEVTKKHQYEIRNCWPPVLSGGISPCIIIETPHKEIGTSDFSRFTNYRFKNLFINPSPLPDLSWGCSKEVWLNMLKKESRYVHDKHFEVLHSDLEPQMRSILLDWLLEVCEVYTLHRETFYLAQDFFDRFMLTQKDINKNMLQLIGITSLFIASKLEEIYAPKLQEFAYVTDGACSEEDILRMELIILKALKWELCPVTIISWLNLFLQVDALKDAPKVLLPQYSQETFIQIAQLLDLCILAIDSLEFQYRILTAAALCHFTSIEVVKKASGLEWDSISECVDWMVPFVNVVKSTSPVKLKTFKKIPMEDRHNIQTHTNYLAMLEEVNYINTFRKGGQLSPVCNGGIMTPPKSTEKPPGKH
Sequence of CDK3/cyclin E (Homo sapiens) (P24864 whole entry, looked up): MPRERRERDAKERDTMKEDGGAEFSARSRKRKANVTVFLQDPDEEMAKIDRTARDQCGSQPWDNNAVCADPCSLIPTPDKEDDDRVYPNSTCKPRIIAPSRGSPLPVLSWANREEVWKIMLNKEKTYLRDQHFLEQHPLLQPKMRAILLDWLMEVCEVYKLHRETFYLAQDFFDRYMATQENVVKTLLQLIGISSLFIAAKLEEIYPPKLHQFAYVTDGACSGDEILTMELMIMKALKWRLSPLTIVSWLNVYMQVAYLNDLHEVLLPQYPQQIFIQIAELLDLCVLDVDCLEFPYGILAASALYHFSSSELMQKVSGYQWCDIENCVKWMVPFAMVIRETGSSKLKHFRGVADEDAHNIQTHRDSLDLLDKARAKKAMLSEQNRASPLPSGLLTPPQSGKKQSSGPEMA
Sequence of CDK3/cyclin E (Homo sapiens) (Q00526 whole entry, looked up): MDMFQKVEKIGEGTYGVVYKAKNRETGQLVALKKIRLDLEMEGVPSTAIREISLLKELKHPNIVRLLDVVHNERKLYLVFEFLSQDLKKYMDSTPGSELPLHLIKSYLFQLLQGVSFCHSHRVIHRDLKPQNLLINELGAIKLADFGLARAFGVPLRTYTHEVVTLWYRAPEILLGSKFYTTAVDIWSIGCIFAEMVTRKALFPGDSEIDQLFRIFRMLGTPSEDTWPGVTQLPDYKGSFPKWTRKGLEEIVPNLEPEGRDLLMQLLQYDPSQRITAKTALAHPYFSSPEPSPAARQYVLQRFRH
Sequence of RAF proto-oncogene serine/threonine-protein kinase (Homo sapiens) (P04049 whole entry): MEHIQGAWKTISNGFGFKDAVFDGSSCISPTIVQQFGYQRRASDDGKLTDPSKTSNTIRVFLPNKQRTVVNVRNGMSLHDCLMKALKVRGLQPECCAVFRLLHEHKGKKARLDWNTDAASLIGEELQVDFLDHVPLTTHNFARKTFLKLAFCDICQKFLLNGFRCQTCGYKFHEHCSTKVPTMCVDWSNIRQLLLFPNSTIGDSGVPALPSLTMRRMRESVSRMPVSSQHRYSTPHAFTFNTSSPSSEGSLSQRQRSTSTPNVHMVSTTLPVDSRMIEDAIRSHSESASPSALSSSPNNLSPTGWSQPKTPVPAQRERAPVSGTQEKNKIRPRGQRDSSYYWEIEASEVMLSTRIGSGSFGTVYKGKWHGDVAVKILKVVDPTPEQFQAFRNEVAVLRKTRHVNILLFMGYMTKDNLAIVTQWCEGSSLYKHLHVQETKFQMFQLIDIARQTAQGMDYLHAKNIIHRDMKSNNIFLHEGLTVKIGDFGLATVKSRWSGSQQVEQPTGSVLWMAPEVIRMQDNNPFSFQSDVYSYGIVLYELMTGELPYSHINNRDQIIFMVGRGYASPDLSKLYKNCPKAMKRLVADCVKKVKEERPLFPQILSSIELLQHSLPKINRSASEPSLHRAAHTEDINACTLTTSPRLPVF
Sequence of MAP kinase-activated protein kinase 2 (Homo sapiens) (P49137 whole entry, looked up): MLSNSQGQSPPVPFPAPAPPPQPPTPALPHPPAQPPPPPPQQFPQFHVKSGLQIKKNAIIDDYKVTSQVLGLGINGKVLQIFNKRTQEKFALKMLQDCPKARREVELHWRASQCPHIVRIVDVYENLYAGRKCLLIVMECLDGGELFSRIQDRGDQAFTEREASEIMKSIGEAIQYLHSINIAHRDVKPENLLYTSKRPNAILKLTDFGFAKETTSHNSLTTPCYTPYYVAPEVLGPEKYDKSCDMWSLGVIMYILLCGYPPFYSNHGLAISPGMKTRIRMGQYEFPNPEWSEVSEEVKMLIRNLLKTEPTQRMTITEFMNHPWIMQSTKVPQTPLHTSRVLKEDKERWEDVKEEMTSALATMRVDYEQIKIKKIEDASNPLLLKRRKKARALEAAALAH

O=C(NCc1ccc(S(=O)(=O)N2CCC(n3nnc4ccccc43)CC2)s1)c1ccc(Cl)cc1
Rescued neurons (SCG [1]): 2.2%
Rescued neurons (SCG [2]): 27.3%
Activity [3]: 86%
Activity [4]: 121%
Activity [5]: 106%
Activity [6]: 88%
Activity [7]: 106%
Activity [8]: 75%
Activity [9]: 74%
Activity [10]: 16%
Activity [11]: 101%
Activity [12]: 95%
Activity [13]: 106%
Activity [14]: 93%
Activity [15]: 95%
Activity (Rattus norvegicus): 90%
Activity [16]: 6%
Activity [17]: 94%
Activity [18]: 83%
Activity [19]: 20%
Activity [20]: 103%
Activity [21]: 93%
Activity [22]: 85%
Rescued neurons (SCG [23]): 56%
Activity [24]: 112%
Activity [25]: 92%
Activity [26]: 97%
Activity [27]: 118%
Activity [28]: 67%

Source: ChEMBL document CHEMBL1137942, “Design, synthesis, and biological activity of novel, potent, and selective (benzoylaminomethyl)thiophene sulfonamide inhibitors of c-Jun-N-terminal kinase” (J Med Chem, 2004)
